Cytotoxicity data for 97 compounds are collected here from ChEMBL document CHEMBL4513216, “Probing the Open Global Health Chemical Diversity Library for Multistage-Active Starting Points for Next-Generation Antimalarials” (ACS Infect Dis, 2020).

The data set is described as follows: Toxicity liver stage against HepG2, at 10uM. The data set is classed as cell-based. Details: test concentration 10 uM, cell line HepG2-A16-CD81EGFP. The settings on record: human, HepG2-A16-CD81EGFP cells; read-out: INHIBITION
A digest of the protocol: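 Uninfected HepG2-A16-CD81EGFP cells, 3 × 10^3 per well, 1536-well, plated on prespotted compound at 10 μM final, parasite-free screening media added to match infected plates; puromycin 10 μM positive, DMSO 0.5% negative; run in parallel with 48 h PbLuc assay at 37 °C, 5% CO2; viability by CellTiter-Glo luminescence, normalized to controls.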
In the case of `CC(C)CN1CCc2[nH]cnc2C12CCN(C(=O)c1cnn(C)c1)CC2`, the cytotoxicity at 10 µM was -4.68%.

As to `CCN(C(=O)CN1CCCC1c1ccc(OC)cc1)c1ccccc1C` (configuration not stated), the cytotoxicity at 10 µM is 0.623%.

As for `CCN(C(=O)NCc1ncc(C)c(OC)c1C)C(C)c1cccnc1` (configuration not stated), the cytotoxicity at 10 µM is 1.84%.

As for `Cc1csc(CN2CC[C@H]3C[C@H](C)O[C@@H]3C2)n1`, the cytotoxicity at 10 µM stood at 2.58%.

`Cc1noc(C)c1CN1CC[C@@H]2O[C@@H](COCC3CC3)CC[C@@H]21`: the cytotoxicity at 10 µM was found to be 6.46%.

For `CNC(=O)C1(CCCc2ccccn2)CN(Cc2coc(C)n2)C1`, the cytotoxicity at 10 µM amounted to 8.62%.

On to `Cc1nn(C)c(C)c1CNCc1ccc(N2CCOCC2)nc1`, for which the cytotoxicity at 10 µM was determined as 3.68%.

Regarding `O=C(Cc1ccccc1)NCCNC(=O)c1scnc1Cl`, the cytotoxicity at 10 µM is -1.55%.

Take `CS(=O)(=O)N1CCc2ncc(CNC(=O)C3CCC3)n2CC1`: the cytotoxicity at 10 µM was 10.9%.

With `CC(c1ccccc1)N(C)C(=O)CN1CCCc2cccc(F)c21` (configuration not stated), the cytotoxicity at 10 µM came to 22.5%.

As for `COCCNC(=O)Nc1ccc(F)c(C(N)=O)c1`, the cytotoxicity at 10 µM is -6.46%.

For the compound `CCOc1cc(C)nc(N2CCN(C(=O)Cn3cc(C)cn3)CC2)n1`, the cytotoxicity at 10 µM was -5.43%.

For `Cc1nc(C)c2c(n1)CCN(Cc1ccsc1)CC2`, the cytotoxicity at 10 µM is -126%.

As to `CCN1CCc2[nH]cnc2C12CCN(C(=O)CCCn1cncn1)CC2`, the cytotoxicity at 10 µM is -19.2%.

On to `COc1cccc(CC(=O)N2Cc3nccn3CC(CN(C)C)C2)c1` (configuration not stated), for which the cytotoxicity at 10 µM is -135%.

Regarding `COc1ccc(S(=O)(=O)NC(=O)COC2CCCC2)cc1`, the cytotoxicity at 10 µM was -2.55%.

For the compound `CC(C)Cc1ncc2c(n1)CN(c1cc(NC3CC3)nc(N)n1)C2`, the cytotoxicity at 10 µM is -5.82%.

Turning to `CCc1cc(O)nc(C2CCCN2C(=O)c2cc(C)no2)n1` (configuration not stated), the cytotoxicity at 10 µM came out at 2.69%.

As to `O=C1CN(Cc2cn(CC3CCCN(C4CCSCC4)C3)nn2)CCN1` (configuration not stated), the cytotoxicity at 10 µM is -49.3%.

In the case of `COc1c(C)cnc(CNC(=O)c2cc(C)nc3c2c(C)nn3C)c1C`, the cytotoxicity at 10 µM is -1.28%.

On to `CN(C)C(=O)c1nc(CN2C(=O)OC[C@@H]2c2ccccc2)no1`, for which the cytotoxicity at 10 µM was -1.95%.

Consider `Cc1ccc(CNC(=O)c2c[nH]nc2NC(=O)C2CCC2)cc1`, for which the cytotoxicity at 10 µM was determined as 2.05%.

As to `Cc1cc(CN2CCC(c3nccn3C(C)C)CC2)ccc1F`, the cytotoxicity at 10 µM was determined as 5.22%.

As for `COc1cc(-c2cc(N)ncn2)cc(OC)c1OC`, the cytotoxicity at 10 µM is -5.11%.

As for `CC(O)(CCc1ccccc1)CNC(=O)c1cccs1` (configuration not stated), the cytotoxicity at 10 µM was -1.44%.

Regarding `CC(Nc1ccc(CCN2CCCCC2)cc1)C(=O)N(C)CCC#N` (configuration not stated), the cytotoxicity at 10 µM came out at 7.61%.

As for `CS(=O)(=O)NC(=O)CCc1cccc(OC2CCCC2)c1`, the cytotoxicity at 10 µM was -5.01%.

As to `CCS(=O)(=O)N1CCOC2(CCCN(c3cccc(C#N)c3)C2)C1` (configuration not stated), the cytotoxicity at 10 µM stood at 0.341%.

In the case of `COc1cc(NCc2ccc(Cl)cc2)c(-c2nn[nH]n2)cc1OC`, the cytotoxicity at 10 µM came out at 10.1%.

Take `CN(Cc1cc(Cl)c2c(c1)OCO2)Cc1cscn1`: the cytotoxicity at 10 µM is -2.76%.

As to `Cc1ccc(C(=O)NS(=O)(=O)Cc2ccon2)c(C)c1`, the cytotoxicity at 10 µM is -3.16%.

As to `CC(NC(=O)C1(NC(=O)c2ccc3[nH]ncc3c2)CCCC1)C1CC1` (configuration not stated), the cytotoxicity at 10 µM was -2.03%.

In the case of `CCN(CC)c1ncc(Cl)c(C(=O)NC2CCc3nccn3C2)n1` (configuration not stated), the cytotoxicity at 10 µM was -49.5%.

`Cc1noc(C2CCCN(CC(=O)N3CCNC(=O)C3)C2)n1` (configuration not stated): the cytotoxicity at 10 µM was -13%.

For `CCc1nc(C2CCCN2C(=O)CCc2cccs2)no1` (configuration not stated), the cytotoxicity at 10 µM was -3.19%.

For the compound `CCN1CCN(c2nc(C(C)C)nc3c(C)nn(CC)c23)CC1`, the cytotoxicity at 10 µM is -12.6%.

`Cc1cccc(CN2C[C@@H]3COC[C@]3(COc3ccc(C#N)cn3)C2)n1`: the cytotoxicity at 10 µM is -21.2%.

On to `Cc1ccoc1C(=O)N1C[C@H](OCC2CC2)[C@H]2OCCC[C@H]21`, for which the cytotoxicity at 10 µM is 2.89%.

As for `CC(C)(C)c1nc(CN(Cc2ccccc2F)C2CCCCC2)no1`, the cytotoxicity at 10 µM was -2.65%.

On to `Cc1nc(CN2CCC23CCN(C(=O)c2ccco2)CC3)cs1`, for which the cytotoxicity at 10 µM was -98.9%.

On to `Cn1cc(CN2CCC3(CC2)CCN(C(=O)c2cscn2)C3)cn1`, for which the cytotoxicity at 10 µM was -2.45%.

As to `COCCn1ccc2cc(C(=O)N3CCN(S(C)(=O)=O)CC3)ccc21`, the cytotoxicity at 10 µM was -6.63%.

In the case of `Cc1nn(C)c(C)c1CCC(=O)N1CCCC(n2cccn2)C1` (configuration not stated), the cytotoxicity at 10 µM was -6.69%.

Turning to `c1ccc(N2CCC(NCc3cccc4cn[nH]c34)C2)cc1` (configuration not stated), the cytotoxicity at 10 µM is 13.6%.

For the compound `Cc1ncc2c(n1)CN(Cc1nc(-c3ccco3)oc1C)CC2`, the cytotoxicity at 10 µM turned out to be 2.2%.

Turning to `Cn1ccnc1C1(O)CCCN(Cc2ccncc2)CC1` (configuration not stated), the cytotoxicity at 10 µM is 1.52%.

In the case of `c1ccc(CN2CCN(C3CCOC4(CCOCC4)C3)CC2)nc1` (configuration not stated), the cytotoxicity at 10 µM is -0.971%.

Take `Cc1ccc(F)cc1NC(=O)CCn1cncn1`: the cytotoxicity at 10 µM is -0.639%.

Regarding `Cc1nnsc1C(=O)NCC1CCN(c2ccccn2)CC1`, the cytotoxicity at 10 µM was found to be 11.9%.

On to `CCCc1ccc(CN2CCN(C(=O)CC(C)C)[C@@H]3CS(=O)(=O)C[C@@H]32)o1`, for which the cytotoxicity at 10 µM is 5.31%.

Regarding `CN(C)C(=O)Cn1c2c(ccc1=O)CCN(Cc1cnn(C)c1)CC2`, the cytotoxicity at 10 µM amounted to 0.886%.

For the compound `Cc1ccc2c(c1)C(NCc1ccccn1)CC2` (configuration not stated), the cytotoxicity at 10 µM stood at 5.47%.

Take `COc1ccc(OC2CCN(C(=O)CCc3n[nH]c(N)n3)CC2)cc1`: the cytotoxicity at 10 µM amounted to 1.43%.

Take `Cc1cc(NC(=O)Cn2cc(C#N)c(=O)c3cc(Br)ccc32)no1`: the cytotoxicity at 10 µM came out at 16.5%.

Consider `O=C(O)Cn1nc(C2CC2)c2c(-c3ccc(F)cc3)ccnc21`, for which the cytotoxicity at 10 µM is -3.32%.

`CC(CNC(=O)c1cnccn1)Oc1ccc(F)cc1` (configuration not stated): the cytotoxicity at 10 µM was -2.55%.

`CC(C)c1nnc(NCCS(C)(=O)=O)s1`: the cytotoxicity at 10 µM is -1%.

Turning to `Cc1ccc(CNC(=O)c2ccc(=O)n(C)n2)c(OCC2CC2)c1`, the cytotoxicity at 10 µM was -5.92%.

As to `Cc1nc2n(n1)CC(NCc1ccnc(-c3ccccc3)n1)CC2` (configuration not stated), the cytotoxicity at 10 µM was -0.898%.

For `CCOC[C@]12COC[C@H]1CN(Cc1ccc(F)c(F)c1)C2`, the cytotoxicity at 10 µM is -107%.

Regarding `Cc1ccc(C(=O)NCCNCC2CNc3ccnn3C2)cc1F` (configuration not stated), the cytotoxicity at 10 µM is -1.62%.

Regarding `CCCN1CCN(Cc2cn(CCC(N)=O)c3ccccc23)CC1`, the cytotoxicity at 10 µM was 4.7%.

As to `Cc1c2nnn(CC(=O)N(C)C)c(=O)c2nn1C`, the cytotoxicity at 10 µM is -4.26%.

As to `Cc1ccc(CN2CCOC(c3cnccn3)C2)s1` (configuration not stated), the cytotoxicity at 10 µM was -2.81%.

With `COc1ccc2cnn(CC(=O)NC3CCCCC3)c(=O)c2c1OC`, the cytotoxicity at 10 µM was -2.49%.

As for `Nc1nc2nc(C3CCCN(C(=O)c4cncs4)C3)ccc2s1` (configuration not stated), the cytotoxicity at 10 µM is -19.1%.

`Cn1cc(CN2CCOCC3(CCN(C4CCOCC4)C3)C2)cn1` (configuration not stated): the cytotoxicity at 10 µM was -3.92%.

For `CCc1ncncc1C(=O)N1CCOC(c2nc(C)n[nH]2)C1` (configuration not stated), the cytotoxicity at 10 µM turned out to be 0.842%.

For the compound `CN1[C@H](Cn2cccn2)C[C@@H]2CN(C(=O)Cc3cccs3)CC[C@@H]21`, the cytotoxicity at 10 µM came to 9.58%.

For `OC1CCN(CCCNc2ncccn2)CC1`, the cytotoxicity at 10 µM was found to be 2.68%.

`OC1CCN(Cc2cc3c(cc2Br)OCCO3)CC1`: the cytotoxicity at 10 µM turned out to be 7.73%.

As to `COc1ccc(C(=O)C2CCCN(Cc3cc(C)n[nH]3)C2)c(OC)c1` (configuration not stated), the cytotoxicity at 10 µM was -6.77%.

`O=C(Cc1ccccc1)N1CC[C@@H]2CNS(=O)(=O)[C@@H]2CC1`: the cytotoxicity at 10 µM was -9.88%.

Take `CN(C)CCN1CC(C(=O)N2CCC(c3nccn3C)CC2)CC1=O` (configuration not stated): the cytotoxicity at 10 µM was -7.2%.

Turning to `Cc1cc(NC(=O)NCC(O)c2ccc(F)cc2)n(C)n1` (configuration not stated), the cytotoxicity at 10 µM is -2.69%.

For the compound `Cc1nccn1-c1ncccc1NC(=O)CCOCC(C)C`, the cytotoxicity at 10 µM was -2.59%.

As for `CCc1nnc2n1CCN(Cc1nc3c(F)cccc3[nH]1)C2`, the cytotoxicity at 10 µM is -8.06%.

Regarding `CC(=O)N1C[C@H]2CN(CC3CC3)C(=O)[C@H]2C1`, the cytotoxicity at 10 µM was found to be 6.32%.

In the case of `COc1ccc(C(=O)N2CCC(c3nccn3C(C)C)CC2)cc1OC`, the cytotoxicity at 10 µM was 1.52%.

Take `c1ccc(OCCN2CCC(c3nnc(-c4cccnc4)o3)CC2)cc1`: the cytotoxicity at 10 µM was -27.9%.

Regarding `CC(C)NC(=O)N1Cc2nccn2CC(CN2CCCC2)C1` (configuration not stated), the cytotoxicity at 10 µM is -75.8%.

`COCCn1ccnc1C1CCCN(C(=O)CSc2nnc(C)o2)C1` (configuration not stated): the cytotoxicity at 10 µM is -4.3%.

As to `O=C(CCOc1ccccc1Cl)N1CCN(c2cnccn2)CC1`, the cytotoxicity at 10 µM was -29.2%.

In the case of `Cc1nc(CN2CCCC(Nc3ncnc4ccsc34)C2)no1` (configuration not stated), the cytotoxicity at 10 µM is 42.2%.

In the case of `COCC1CN(C(=O)c2ccoc2)Cc2cnn(CC3CCOCC3)c21` (configuration not stated), the cytotoxicity at 10 µM amounted to 2.77%.

`Nc1nc2c(c(N3CCSCC3)n1)CCN(Cc1ccccn1)CC2`: the cytotoxicity at 10 µM is -53%.

As for `CCOCC1CN(C(=O)c2cc(C)oc2C)Cc2c1cnn2C` (configuration not stated), the cytotoxicity at 10 µM stood at 9.64%.

For `Cn1nnc2c1C(COCc1cccnc1)CN(Cc1ccoc1)C2` (configuration not stated), the cytotoxicity at 10 µM is -2.55%.

Take `Cc1nc(N(C)C)nc(N(C)Cc2cnccn2)c1C`: the cytotoxicity at 10 µM was found to be 3.4%.

For `Cn1c(NCC(O)c2ccc(F)cc2F)c(C#N)c(=O)n(C)c1=O` (configuration not stated), the cytotoxicity at 10 µM is -10.9%.

Consider `Nc1nc(CN2CCOC(Cn3cncn3)C2)nc2ccccc12` (configuration not stated), for which the cytotoxicity at 10 µM is -0.734%.

Take `Cc1nc(N(C)CCCc2nccn2C)c2nc(C)oc2n1`: the cytotoxicity at 10 µM is 5.82%.

As for `CCc1nc(C2CCCN2C(=O)CCc2cscn2)no1` (configuration not stated), the cytotoxicity at 10 µM is -3.12%.

Consider `CC(C)c1cc(C(=O)N2CCN(c3ccncc3)CC2)n(C)n1`, for which the cytotoxicity at 10 µM was -3.5%.

On to `CCc1nnc(CN(C)Cc2nc(-c3ccccc3Cl)oc2C)o1`, for which the cytotoxicity at 10 µM was -7.43%.

Consider `O=C(c1cccc2c1OCCO2)N1CCCC(n2cccn2)C1` (configuration not stated), for which the cytotoxicity at 10 µM is -3.73%.

Consider `CSCC[C@H](NC(=O)Cn1ccc2c(Br)cccc21)C(=O)O`, for which the cytotoxicity at 10 µM was -2.94%.
